Measured values from ChEMBL document CHEMBL3244400, “Synthesis of 3,4-dihydro-4-oxothieno[2,3-d]pyrimidine-2-carboxylates, a new series of orally active antiallergy agents” (J Med Chem, 1979).
The source made the active and inactive calls. No cut-off for these calls is given here.

Assays:
Rattus norvegicus [1] = test: Antiallergic activity against egg albumin-induced anaphylaxis in po dosed sensitized rat compound administered 15 mins prior to antigen challenge as single dose by passive cutaneous anaphylaxis test; format: functional
Procedure, shortened: (§1)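 Male Sprague–Dawley or Wistar rats (100–150 g) were passively sensitized by two intradermal dilutions of rat anti-egg-albumin serum, which was mainly IgE and raised with EA im (10 mg/kg) plus killed pertussis vaccine iv. After 48 h, drug or vehicle was given. Rats were then challenged iv with EA plus Evans Blue (25 mg/kg each). Spot diameter was read 20–30 min later; ≥5 rats/compound. % inhibition was calculated versus control mean diameter.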

Rattus norvegicus [2] = test: Antiallergic activity against egg albumin-induced anaphylaxis in iv dosed sensitized rat compound administered 15 mins prior to antigen challenge as single dose by passive cutaneous anaphylaxis test; format: functional; procedure, shortened: as §1
Rattus norvegicus [3] = test: Antiallergic activity against egg albumin-induced anaphylaxis in sensitized rat at 30 mg/kg, po administered 15 mins prior to antigen challenge as single dose measured up to 4 hrs by passive cutaneous anaphylaxis test; format: functional, organism-based; parameters: dose 30 mg/kg; procedure, shortened: as §1
Rattus norvegicus [4] = test: Antiallergic activity against egg albumin-induced anaphylaxis in sensitized rat at 25 mg/kg, po administered 15 mins prior to antigen challenge as single dose measured up to 4 hrs by passive cutaneous anaphylaxis test; format: functional, organism-based; parameters: dose 25 mg/kg; procedure, shortened: as §1
Rattus norvegicus [5] = test: Antiallergic activity against egg albumin-induced anaphylaxis in sensitized rat at 10 mg/kg, po administered 15 mins prior to antigen challenge as single dose measured up to 4 hrs by passive cutaneous anaphylaxis test; format: functional, organism-based; parameters: dose 10 mg/kg; procedure, shortened: as §1
Rattus norvegicus [6] = test: Antiallergic activity against egg albumin-induced anaphylaxis in sensitized rat at 5 mg/kg, po administered 15 mins prior to antigen challenge as single dose measured up to 4 hrs by passive cutaneous anaphylaxis test; format: functional, organism-based; parameters: dose 5 mg/kg; procedure, shortened: as §1
Rattus norvegicus [7] = test: Antiallergic activity against egg albumin-induced anaphylaxis in sensitized rat at 50 mg/kg, po administered 15 mins prior to antigen challenge as single dose measured up to 4 hrs by passive cutaneous anaphylaxis test; format: functional, organism-based; parameters: dose 50 mg/kg; procedure, shortened: as §1

Row | Compound | ED50 (Rattus norvegicus [1]) [mg/kg] | also measured
1 | CCCCCCc1sc2nc(C(=O)OCC)oc(=O)c2c1C | 8.2 | –
2 | CCOC(=O)C(=O)Nc1sccc1C(N)=O | 4.5 | ED50 (Rattus norvegicus [2]): 0.2 mg/kg; Activity (Rattus norvegicus [3]): Active
3 | CCCCCCc1sc2nc(C(=O)OCC)[nH]c(=O)c2c1C | 50 | –
4 | CCOC(=O)c1nc2sc(CC)c(C)c2c(=O)[nH]1 | 11.3 | –
5 | CCc1sc2nc(C(=O)O)nc(O)c2c1N | – | Activity (Rattus norvegicus [4]): inactive
6 | CCCCCCc1cc2c(=O)oc(C(=O)OCC)nc2s1 | – | Activity (Rattus norvegicus [5]): inactive
7 | CCOC(=O)c1nc2sccc2c(=O)[nH]1 | > 25 | –
8 | CCOC(=O)c1nc2sc(CC(C)C)c(C)c2c(=O)o1 | – | Activity (Rattus norvegicus [6]): inactive
9 | CCOC(=O)c1nc2sc(CC)cc2c(=O)o1 | 34.4 | –
10 | Cc1c(CC(C)C)sc2nc(C(=O)[O-])nc([O-])c12.O.[K+].[K+] | 2.7 | ED50 (Rattus norvegicus [2]): 0.14 mg/kg
11 | CCOC(=O)c1nc2sc(C(C)C)cc2c(=O)[nH]1 | 17.9 | –
12 | CC(=O)c1sc2nc(C(=O)O)nc(O)c2c1C | – | Activity (Rattus norvegicus [7]): inactive
13 | CCCCCCc1cc2c([O-])nc(C(=O)[O-])nc2s1.O.[Na+].[Na+] | 17.7 | –
14 | CCOC(=O)c1nc2sc(CC)c(C)c2c(=O)o1 | – | Activity (Rattus norvegicus [6]): inactive
15 | Cc1csc2nc(C(=O)[O-])nc([O-])c12.O.[Na+].[Na+] | 50 | –
